Results: ChEMBL document CHEMBL1649135, “Use of a surface plasmon resonance method to investigate antibiotic and plasma protein interactions” (Antimicrob Agents Chemother, 2009)
≈ marks a conversion by molar mass, not a printed value.

Tests used:
Staphylococcus aureus [1] = experiment: Antimicrobial activity against Staphylococcus aureus CIP 76.25 by microdilution method in presence of 0.1% alpha-1-acid glycoprotein; assay type: functional
In short: (§1)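 Broth microdilution MICs against S. aureus CIP 76.25 by CLSI (formerly NCCLS) standard methods, run in duplicate. Each test medium was supplemented with one serum component: 50% human serum, 4% HSA, 0.1% AGP or 1.6% human gamma globulins. These levels were chosen to match normal physiological concentrations. MIC was read as in standard testing.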

Staphylococcus aureus [2] = experiment: Antimicrobial activity against Staphylococcus aureus CIP 76.25 by microdilution method in presence of 4% human serum albumin; assay type: functional; in short: as §1
Staphylococcus aureus [3] = experiment: Antimicrobial activity against Staphylococcus aureus CIP 76.25 by microdilution method in presence of 50% human serum; assay type: functional; in short: as §1
Staphylococcus aureus [4] = experiment: Antimicrobial activity against Staphylococcus aureus CIP 76.25 by microdilution method; assay type: functional
In short: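 S. aureus CIP 76.25 MICs determined in duplicate by CLSI standard broth microdilution.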

Staphylococcus aureus [5] = experiment: Antimicrobial activity against Staphylococcus aureus CIP 76.25 by microdilution method in presence of 1.6% gamma globulin; assay type: functional; in short: as §1
Albumin [6] = target: T1, Albumin (Homo sapiens, UniProt P02768); experiment: Binding affinity to first site on human serum albumin by SPR; assay type: ADME
In short: (§2)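 SPR on a BIACORE 3000 at 25°C. HSA was amine-coupled to a CM5 chip at 40 µg/ml in 10 mM acetate, pH 5.2. Drug was injected from 400 µM to 0.1 µM in twofold dilutions in PBS with 5% DMSO at 50 µl/min, with 30 s association and 30 s dissociation. Responses were reference-subtracted, read 10 s into the injection and DMSO-corrected. Dose-response curves gave KD or fraction of sites occupied.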

[7] = Binding affinity to human alpha-1-acid glycoprotein assessed as compound binding sites level by SPR; assay type: ADME
In short: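 Ranking by SPR at 25°C. AGP was PDEA-modified and thiol-coupled to a CM5 chip; a reference surface carried no protein. Drugs at 250 µM in PBS with 5% DMSO were injected in randomized duplicates for 30 s at 50 µl/min. Responses were DMSO-calibration-corrected and normalized to a 10,000-RU immobilization level. Experiments were run in triplicate, mean ± SE.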

[8] = Protein binding in serum; assay type: ADME, cell-free; conditions: read-out: PB (converted)
Albumin [9] = target: T1, Albumin; experiment: Binding affinity to human serum albumin assessed as fraction of binding sites occupied by compound at 130 to 180 ug/ml by SPR; assay type: ADME; conditions: isolated protein; in short: as §2
Albumin [10] = target: T1, Albumin; experiment: Binding affinity to human serum albumin assessed as fraction of binding sites occupied by compound at 7 to 15 ug/ml by SPR; assay type: ADME; conditions: isolated protein; in short: as §2
Albumin [11] = target: T1, Albumin; experiment: Binding affinity to human serum albumin assessed as fraction of binding sites occupied by compound at 60 ug/ml by SPR; assay type: ADME; conditions: isolated protein; in short: as §2
Albumin [12] = target: T1, Albumin; experiment: Binding affinity to human serum albumin assessed as fraction of binding sites occupied by compound at 120 ug/ml by SPR; assay type: ADME; conditions: isolated protein; in short: as §2
Albumin [13] = target: T1, Albumin; experiment: Binding affinity to human serum albumin assessed as fraction of binding sites occupied by compound at 245 ug/ml by SPR; assay type: ADME; conditions: isolated protein; in short: as §2
Albumin [14] = target: T1, Albumin; experiment: Binding affinity to human serum albumin assessed as fraction of binding sites occupied by compound at 80 to 120 ug/ml by SPR; assay type: ADME; conditions: isolated protein; in short: as §2
Albumin [15] = target: T1, Albumin; experiment: Binding affinity to human serum albumin assessed as fraction of binding sites occupied by compound at >325 ug/ml by SPR; assay type: ADME; conditions: isolated protein; in short: as §2
Albumin [16] = target: T1, Albumin; experiment: Binding affinity to human serum albumin assessed as fraction of binding sites occupied by compound at 20 ug/ml by SPR; assay type: ADME; conditions: isolated protein
In short: (§3)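 HSA amine-coupled on CM5 chip at 25°C, with a reference flow cell lacking protein. Compound in PBS with 5% DMSO, injected at 400 to 0.1 µM in twofold dilutions, 50 µl/min, 30 s association and 30 s dissociation. Reference-subtracted responses read 10 s into injection and DMSO-corrected. Fraction of sites occupied plotted against drug concentration from dose-response curves.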

Albumin [17] = target: T1, Albumin; experiment: Binding affinity to human serum albumin assessed as fraction of binding sites occupied by compound at 160 ug/ml by SPR; assay type: ADME; conditions: isolated protein; in short: as §3
Albumin [18] = target: T1, Albumin; experiment: Binding affinity to human serum albumin assessed as fraction of binding sites occupied by compound at 215 to 430 ug/ml by SPR; assay type: ADME; conditions: isolated protein; in short: as §3
Albumin [19] = target: T1, Albumin; experiment: Binding affinity to human serum albumin assessed as fraction of binding sites occupied by compound at 146 to 220 ug/ml by SPR; assay type: ADME; conditions: isolated protein; in short: as §2
Albumin [20] = target: T1, Albumin; experiment: Binding affinity to human serum albumin assessed as fraction of binding sites occupied by compound at 22 to 44 ug/ml by SPR; assay type: ADME; conditions: isolated protein; in short: as §3
Albumin [21] = target: T1, Albumin; experiment: Binding affinity to human serum albumin assessed as fraction of binding sites occupied by compound at 180 ug/ml by SPR; assay type: ADME; conditions: isolated protein; in short: as §3

T1 sequence (P02768 whole entry): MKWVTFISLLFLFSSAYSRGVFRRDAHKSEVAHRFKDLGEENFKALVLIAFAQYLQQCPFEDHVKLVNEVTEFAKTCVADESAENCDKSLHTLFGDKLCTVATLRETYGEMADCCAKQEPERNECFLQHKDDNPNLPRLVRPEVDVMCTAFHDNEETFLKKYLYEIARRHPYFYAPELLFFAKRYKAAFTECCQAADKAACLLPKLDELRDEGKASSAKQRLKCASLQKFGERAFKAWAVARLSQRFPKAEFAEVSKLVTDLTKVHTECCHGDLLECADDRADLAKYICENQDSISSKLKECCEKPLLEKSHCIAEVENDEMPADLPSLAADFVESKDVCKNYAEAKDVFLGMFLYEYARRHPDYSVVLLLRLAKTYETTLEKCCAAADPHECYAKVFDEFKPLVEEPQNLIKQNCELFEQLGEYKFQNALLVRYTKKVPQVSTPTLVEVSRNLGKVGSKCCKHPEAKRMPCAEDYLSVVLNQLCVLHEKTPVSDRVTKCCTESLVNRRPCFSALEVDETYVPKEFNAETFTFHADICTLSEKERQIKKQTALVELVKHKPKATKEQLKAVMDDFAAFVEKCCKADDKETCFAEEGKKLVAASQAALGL

Row | SMILES | MIC (Staphylococcus aureus [1]) [mg/L] | MIC (Staphylococcus aureus [2]) [mg/L] | MIC (Staphylococcus aureus [3]) [mg/L] | MIC (Staphylococcus aureus [4]) [mg/L] | MIC (Staphylococcus aureus [5]) [mg/L] | Kd (Albumin [6]) [µM] | Ratio [7] | fraction unbound [8] | further results
1 | CCC[C@@H]1C[C@@H](C(=O)N[C@@H]([C@H]2O[C@H](SC)[C@H](O)[C@@H](O)[C@H]2O)[C@@H](C)O)N(C)C1 [LINCOMYCIN] | 2 | 2 | 2 | 0.391 (≈ 0.962 µM) | 1 | 12 | < 1 | 0.25 | Ratio (Albumin [9]): 0.5
2 | CO[C@@H]1[C@@H](OC(N)=O)[C@@H](O)[C@H](Oc2ccc3c(O)c(NC(=O)c4ccc(O)c(CC=C(C)C)c4)c(=O)oc3c2C)OC1(C)C [NOVOBIOCIN] | 2 | 256 | 1020 | 0.049 (≈ 0.08 µM) | 2 | 12 | < 1 |  | Ratio (Albumin [10]): 0.5; Ratio (Albumin [11]): 1; Ratio (Albumin [12]): 1.5
3 | CO[C@H]1/C=C/O[C@@]2(C)Oc3c(C)c(O)c4c(O)c(c(/C=N/N5CCN(C)CC5)c(O)c4c3C2=O)NC(=O)/C(C)=C\C=C\[C@H](C)[C@H](O)[C@@H](C)[C@@H](O)[C@@H](C)[C@H](OC(C)=O)[C@@H]1C [RIFAMPIN] | 1 | 4 | 4 | 0.049 (≈ 0.0595 µM) | 2 | 12 | < 1 | 0.36 | Ratio (Albumin [13]): 0.5; Ratio (Albumin [14]): 1; Ratio (Albumin [15]): 1.5
4 | CC(=O)O[C@H]1C[C@@]2(C)[C@@H](C[C@@H](O)[C@H]3[C@@]4(C)CC[C@@H](O)[C@@H](C)[C@@H]4CC[C@@]32C)/C1=C(\CCC=C(C)C)C(=O)O [FUSIDIC ACID] | 2 | 256 | 1020 | 0.049 (≈ 0.0948 µM) | 2 | 12 | < 1 | 0.03 | Ratio (Albumin [16]): 0.5; Ratio (Albumin [17]): 1; Ratio (Albumin [18]): 1.5
5 | CN(C)c1ccc(O)c2c1C[C@H]1C[C@H]3[C@H](N(C)C)C(O)=C(C(N)=O)C(=O)[C@@]3(O)C(O)=C1C2=O [MINOCYCLINE] | 1 | 4 | 4 | 0.195 (≈ 0.426 µM) | 1 | 12 | < 1 | 0.46 | 
6 | CC1COc2c(N3CCN(C)CC3)c(F)cc3c(=O)c(C(=O)O)cn1c23 (configuration not stated) [OFLOXACIN] | 1 | 1 | 2 | 0.195 (≈ 0.54 µM) | 2 | 12 |  |  | 
7 | CC[C@H]1OC(=O)[C@H](C)[C@@H](O[C@H]2C[C@@](C)(OC)[C@@H](O)[C@H](C)O2)[C@H](C)[C@@H](O[C@@H]2O[C@H](C)C[C@H](N(C)C)[C@H]2O)[C@](C)(O)C[C@@H](C)C(=O)[C@H](C)[C@@H](O)[C@]1(C)O [ERYTHROMYCIN] | 2 | 2 | 2 | 0.195 (≈ 0.266 µM) | 2 | 12 | < 1 | 0.81 | Ratio (Albumin [19]): 0.5
8 | CN[C@H](CC(C)C)C(=O)N[C@H]1C(=O)N[C@@H](CC(N)=O)C(=O)N[C@H]2C(=O)N[C@H]3C(=O)N[C@H](C(=O)N[C@H](C(=O)O)c4cc(O)cc(O)c4-c4cc3ccc4O)[C@H](O)c3ccc(c(Cl)c3)Oc3cc2cc(c3O[C@@H]2O[C@H](CO)[C@@H](O)[C@H](O)[C@H]2O[C@H]2C[C@](C)(N)[C@H](O)[C@H](C)O2)Oc2ccc(cc2Cl)[C@H]1O [VANCOMYCIN] |  |  |  | 0.781 (≈ 0.539 µM) |  | 12 |  | 0.9 | 
9 | CO/N=C(\C(=O)N[C@@H]1C(=O)N2C(C(=O)O)=C(COC(C)=O)CS[C@H]12)c1csc(N)n1 [CEFOTAXIME] | 1 | 1 | 4 | 0.781 (≈ 1.71 µM) | 2 | 12 | < 1 | 0.97 | Ratio (Albumin [20]): 0.5; Ratio (Albumin [21]): 1
